In ChEMBL document CHEMBL2440032, “Synthesis of sterically encumbered 11β-aminoprogesterone derivatives and evaluation as 11β-hydroxysteroid dehydrogenase inhibitors and mineralocorticoid receptor antagonists” (Bioorg Med Chem, 2013):
Calls of active or inactive are those of the source. No cut-off for these calls is given here.

Columns and labels:
[1] = target: T1, 11-beta-hydroxysteroid dehydrogenase type 2 (Homo sapiens, UniProt P80365); experiment: Inhibition of human recombinant 11beta-HSD2 expressed in HEK293 cells assessed as inhibition of [1,2,6,7-3H]-cortisol to [3H]cortisone preincubated for 10 mins before substrate addition by scintillation counting; assay type: cell-based
T1 sequence (P80365 whole entry): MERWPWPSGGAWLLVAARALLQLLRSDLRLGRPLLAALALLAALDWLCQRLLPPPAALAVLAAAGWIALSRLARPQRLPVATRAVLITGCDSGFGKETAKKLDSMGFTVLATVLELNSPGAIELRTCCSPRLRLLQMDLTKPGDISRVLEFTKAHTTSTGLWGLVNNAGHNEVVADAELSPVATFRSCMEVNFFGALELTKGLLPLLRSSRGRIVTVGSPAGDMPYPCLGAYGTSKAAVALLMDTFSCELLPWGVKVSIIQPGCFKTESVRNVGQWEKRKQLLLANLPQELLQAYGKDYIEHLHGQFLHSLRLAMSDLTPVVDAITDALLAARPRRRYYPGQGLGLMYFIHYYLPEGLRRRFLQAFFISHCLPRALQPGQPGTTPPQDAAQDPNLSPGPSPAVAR

[2] = target: T2, 11-beta-hydroxysteroid dehydrogenase 1 (Homo sapiens, UniProt P28845); experiment: Inhibition of human recombinant 11beta-HSD1 expressed in HEK293 cells assessed as inhibition of [1,2,-3H]-cortisone to [3H]cortisol preincubated at 10 uM for 10 mins before substrate addition by scintillation counting; assay type: cell-based
In short: (§1)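 Lysates of HEK-293 cells expressing human 11βHSD1, in buffer with 1 mM MgCl2, 250 mM sucrose and 20 mM Tris–HCl pH 7.4, sonicated and used at once. Incubated 10 min at 37 °C with 200 nM [1,2-3H]cortisone and 500 µM NADPH. Stopped with excess unlabeled cortisone/cortisol in methanol, then TLC separation and scintillation counting for substrate conversion. Three independent experiments.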
Target sequence in this assay (P28845 whole entry, looked up): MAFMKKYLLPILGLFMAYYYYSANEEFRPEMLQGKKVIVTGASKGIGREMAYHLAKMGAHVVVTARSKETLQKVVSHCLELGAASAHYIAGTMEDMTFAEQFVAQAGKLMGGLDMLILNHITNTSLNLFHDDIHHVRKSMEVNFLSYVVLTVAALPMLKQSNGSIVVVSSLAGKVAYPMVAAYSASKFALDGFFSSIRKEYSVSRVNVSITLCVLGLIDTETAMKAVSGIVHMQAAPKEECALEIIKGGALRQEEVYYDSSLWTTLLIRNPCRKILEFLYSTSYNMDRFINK

[3] = target: T3, Mineralocorticoid receptor (Homo sapiens, UniProt P08235); experiment: (§2) Antagonist activity at human recombinant mineralocorticoid receptor expressed in HEK-293 cells after 24 hrs assessed as inhibition of aldosterone-induced receptor activity by […]; assay type: cell-based, HEK293
T3 sequence (P08235 whole entry): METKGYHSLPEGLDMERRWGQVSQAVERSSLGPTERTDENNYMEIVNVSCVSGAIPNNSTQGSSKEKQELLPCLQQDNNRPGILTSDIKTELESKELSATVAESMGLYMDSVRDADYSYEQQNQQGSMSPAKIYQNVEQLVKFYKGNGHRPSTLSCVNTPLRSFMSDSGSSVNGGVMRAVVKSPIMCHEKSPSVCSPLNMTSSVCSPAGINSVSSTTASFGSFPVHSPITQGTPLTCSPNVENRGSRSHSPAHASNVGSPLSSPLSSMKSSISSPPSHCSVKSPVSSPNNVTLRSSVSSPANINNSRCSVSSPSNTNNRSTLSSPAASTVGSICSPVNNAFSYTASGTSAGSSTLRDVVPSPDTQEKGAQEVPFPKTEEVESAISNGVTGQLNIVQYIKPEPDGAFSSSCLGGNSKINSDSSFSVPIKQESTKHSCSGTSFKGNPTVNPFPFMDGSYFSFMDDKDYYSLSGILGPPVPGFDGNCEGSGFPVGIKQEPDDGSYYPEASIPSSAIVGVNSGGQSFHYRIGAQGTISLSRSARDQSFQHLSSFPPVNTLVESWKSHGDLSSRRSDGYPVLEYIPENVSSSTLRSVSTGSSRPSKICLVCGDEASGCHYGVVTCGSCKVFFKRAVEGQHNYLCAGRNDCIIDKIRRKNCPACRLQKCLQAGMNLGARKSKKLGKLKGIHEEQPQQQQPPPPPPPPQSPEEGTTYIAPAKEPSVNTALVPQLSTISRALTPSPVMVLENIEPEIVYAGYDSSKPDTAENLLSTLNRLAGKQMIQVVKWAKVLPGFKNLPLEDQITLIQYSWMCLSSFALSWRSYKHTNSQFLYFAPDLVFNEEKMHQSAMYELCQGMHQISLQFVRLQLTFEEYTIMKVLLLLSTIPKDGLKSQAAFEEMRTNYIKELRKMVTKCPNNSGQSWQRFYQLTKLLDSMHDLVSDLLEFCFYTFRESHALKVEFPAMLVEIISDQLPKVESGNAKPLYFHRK
In short: (§3)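 HEK-293 cells, 150,000 per well, plated for 24 h, then calcium-phosphate transfected with pMMTV-lacZ β-galactosidase reporter, pCMV-LUC luciferase control and human MR plasmid. Cells were washed with charcoal-treated DMEM containing 10% FBS, then exposed to a range of compound concentrations with or without 10 nM aldosterone. Readout was β-galactosidase normalized to luciferase, relative to vehicle. Three independent experiments.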

[4] = target: T4, Mineralocorticoid receptor (Homo sapiens) (UniProt P08235); experiment: (§4) Transactivation of human recombinant mineralocorticoid receptor expressed in HEK-293 cells after 24 hrs […]; assay type: cell-based; conditions: HEK293; in short: as §3
T4 sequence (whole entry): T3 sequence (P08235 whole entry)

[5] = target: T4, Mineralocorticoid receptor (Homo sapiens); experiment: as §2; assay type: cell-based; conditions: HEK293; in short: as §3
[6] = target: T3, Mineralocorticoid receptor; experiment: as §4; assay type: cell-based, HEK293; in short: as §3
[7] = target: T2, 11-beta-hydroxysteroid dehydrogenase 1; experiment: Inhibition of human recombinant 11beta-HSD1 expressed in HEK293 cells assessed as inhibition of [1,2,-3H]-cortisone to [3H]cortisol preincubated for 10 mins before substrate addition by scintillation counting; assay type: cell-based; in short: as §1
Target sequence in this assay (P28845 whole entry): as the sequence (P28845 whole entry, looked up) above

[8] = target: T3, Mineralocorticoid receptor; experiment: Transactivation of wild-type human recombinant mineralocorticoid receptor expressed in COS7 cells after 24 hrs by luciferase reporter gene assay; assay type: cell-based, COS-7

SMILES	IC50 [1]	inhibition [2]	other results
CC(=O)[C@H]1CC[C@H]2[C@@H]3CCC4=CC(=O)CC[C@]4(C)[C@H]3[C@@H](NCC(=O)O)C[C@]12C	2.69 µM	–	–
CC(=O)[C@H]1CC[C@H]2[C@@H]3CCC4=CC(=O)CC[C@]4(C)[C@H]3[C@@H](NC[C@@H](CO)NC(=O)OC(C)(C)C)C[C@]12C	4.21 µM	< 70%	–
CC(=O)[C@H]1CC[C@H]2[C@@H]3CCC4=CC(=O)CC[C@]4(C)[C@H]3[C@@H](N=[N+]=[N-])C[C@]12C [11BETA-AZIDOPROGESTERONE]	–	–	IC50 [3]: 3.5 µM; Activity [4]: inactive
CC(=O)[C@H]1CC[C@H]2[C@@H]3CCC4=CC(=O)CC[C@]4(C)[C@H]3[C@@H](NC[C@@H](N)C(=O)O)C[C@]12C	–	–	inhibition [5]: inactive; EC50 [6]: 4.1 µM
CC(=O)[C@H]1CC[C@H]2[C@@H]3CCC4=CC(=O)CC[C@]4(C)[C@H]3[C@@H](NS(=O)(=O)c3ccccc3[N+](=O)[O-])C[C@]12C	–	–	IC50 [3]: 10.9 µM; Activity [4]: inactive
CC(=O)[C@H]1CC[C@H]2[C@@H]3CCC4=CC(=O)CC[C@]4(C)[C@H]3[C@@H](O)C[C@]12C [11BETA-HYDROXYPROGESTERONE]	–	> 70%	inhibition [5]: inactive; IC50 [7]: 1.16 µM; EC50 [8]: 0.05 µM; EC50 [6]: 14 µM
CC(=O)[C@H]1CC[C@H]2[C@@H]3CCC4=CC(=O)CC[C@]4(C)[C@H]3[C@@H](NCC(=O)OC(C)(C)C)C[C@]12C	2.41 µM	–	–
CC(=O)[C@H]1CC[C@H]2[C@@H]3CCC4=CC(=O)CC[C@]4(C)[C@H]3[C@@H](NC[C@H]3COC(C)(C)N3C(=O)OC(C)(C)C)C[C@]12C	5.85 µM	< 70%	–
CC(=O)[C@H]1CC[C@H]2[C@@H]3CCC4=CC(=O)CC[C@]4(C)[C@H]3[C@@H](N)C[C@]12C [11BETA-AMINOPROGESTERONE]	2.2 µM	–	–
CCOC(=O)/C(CN[C@H]1C[C@]2(C)[C@@H](C(C)=O)CC[C@H]2[C@@H]2CCC3=CC(=O)CC[C@]3(C)[C@H]21)=N\O	1.05 µM	> 70%	IC50 [7]: 0.64 µM
CC(=O)[C@H]1CC[C@H]2[C@@H]3CCC4=CC(=O)CC[C@]4(C)[C@H]3[C@H](O)C[C@]12C	–	> 70%	IC50 [7]: 0.63 µM
CC(=O)[C@H]1CC[C@H]2[C@@H]3CCC4=CC(=O)CC[C@]4(C)[C@H]3[C@@H](NC[C@H](N)C(=O)O)C[C@]12C	6.76 µM	< 70%	–
